Consider 20 compounds from PMC6467287 (Bioorganic & medicinal chemistry letters, 2018).

One series deals with MCF7 breast cancer cells. Description: Effects on MCF7 cells. Type of series: cell-based. The following applies: for cytotoxicity of C17 hydrolysis products: viability of MCF7 cells.
In series [1] the test system is DUBs (decomposition of high molecular weight ubiquitinated proteins, HMW-Ub) in HEK 293T cell lysates. Type of series: biochemical. The following applies: for DUB inhibitory activity, SAR statement in words: ring B amine modification; for stabilization of the HMW-Ub pool (in words): HEK 293T HA-Ub lysates, 37 °C; for increase of inhibitory potency (factor): relative to C4.

The target in a further series is T1, SENP6 (Homo sapiens, UniProt Q9GZR1).
T1 sequence (Q9GZR1 628-1112): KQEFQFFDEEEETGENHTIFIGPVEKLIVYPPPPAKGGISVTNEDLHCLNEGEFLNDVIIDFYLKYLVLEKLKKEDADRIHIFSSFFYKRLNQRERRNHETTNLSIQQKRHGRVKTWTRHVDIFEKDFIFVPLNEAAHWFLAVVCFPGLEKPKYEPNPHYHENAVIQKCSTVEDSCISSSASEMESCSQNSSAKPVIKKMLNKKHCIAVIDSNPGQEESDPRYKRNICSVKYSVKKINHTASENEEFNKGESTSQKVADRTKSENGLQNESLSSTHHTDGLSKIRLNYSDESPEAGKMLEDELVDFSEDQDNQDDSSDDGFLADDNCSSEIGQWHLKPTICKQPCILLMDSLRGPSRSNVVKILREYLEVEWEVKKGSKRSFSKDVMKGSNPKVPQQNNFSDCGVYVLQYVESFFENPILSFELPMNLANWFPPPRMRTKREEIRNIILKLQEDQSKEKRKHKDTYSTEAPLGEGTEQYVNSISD
Description: SENP6-catalyzed deSUMOylation of RanGap. The following applies: 30 min at room temperature with inhibitor. Format: biochemical. Summed up:
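His6-tagged SENP6 catalytic domain (aa 628-1112, 200 nM) was preincubated with test compound for 30 min at room temperature. SUMOylated His6-RanGap1 catalytic domain (aa 418-588, 3 μM) was then added for 10 min at 37 °C. Reactions were quenched in Laemmli buffer, resolved by SDS-PAGE and blotted with anti-His6 antibody.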

In series [2] the test system is endogenous K48-linked HMW ubiquitin pool in untransfected HEK 293T lysates. Type of series: biochemical. Particulars: read-out: EC50 for stabilization of the endogenous K48-linked HMW ubiquitin pool.
Series [3] has as its system 26S proteasome (flux through the ubiquitin-proteasome system). Description: G76VUb-GFP assay in HEK 293T cells. Type of series: cell-based. Particulars: HEK 293T cells expressing G76VUb-GFP.
The test system of another series is K562 leukemia cells. Description: Effects on K562 leukemia cells. Type of series: cell-based. Particulars: for accumulation of K48-linked HMW-Ub / Bcr-Abl level: 50 μM, 2 h; for Bcr-Abl level: anti-Abl immunoblot. An outline of the steps: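 K562 cells were treated with test compound (50 μM, 2 h) and immunoblotted for K48-linked ubiquitin and for Bcr-Abl (anti-Abl); Bcr-Abl was also tested over a dose range. For the bortezomib series, cells got test compound (50 μM) with or without bortezomib (6 μM) for 4 h. Lysates were sonicated in SDS before PAGE. Cell cycle was read by FACS, scoring G1 and sub-G1 (apoptotic) cells.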
Background: A western blot detects proteins with antibodies after separation by electrophoresis.

Series [4] concerns DUBs (USP9x, USP19, USP7/8, USP28/15, UCHL5, UCHL3, UCHL1) in HEK 293T cell lysates. Description: HA-Ub-VS activity profiling of HEK 293T cell lysates. Type of series: biochemical. Summed up: (§1)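 HEK 293T lysate (1.5 mg/ml) was treated with test compound (25 μM) or DMSO, then HA-Ub-VS (1.5 μM) was added, or both were added together. Timed aliquots were anti-HA blotted. For the dilution test, lysate (15 mg/ml) was preincubated with compound (250 μM) for 30 min, diluted tenfold, then given HA-Ub-VS (1.5 μM). USP7 was read by anti-USP7 blot as the probe-shifted band.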

Series [5] has as its target DUBs (USP9x, USP19, USP7/8, USP28/15, UCHL5, UCHL3, UCHL1) in HEK 293T cell lysates (Homo sapiens, UniProt Q93009). The series is described as above. Format: biochemical. The following applies: HEK 293T cell lysate. An outline of the steps: as §1
Another series concerns trypsin. Description: Trypsin-catalyzed hydrolysis of diarylcarbonates. Format: biochemical. Summed up:
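The diarylcarbonate served as substrate for trypsin. Hydrolysis velocity was measured across substrate concentrations, and Km and kcat were derived from the velocity versus substrate concentration plot.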

In another series the target is USP9x (Homo sapiens, UniProt Q93008). Description: Time-dependent inhibition of recombinant USP9x. Type of series: biochemical. The following applies: read-out: kon of commercially available DUB inhibitors (range).
Series [6] has as its system NCc1ccc(OC(=O)Oc2ccc3ccccc3c2)cc1. Description: purified protein, by the assay type. The following applies: other: chymotrypsin; 37.0 °C.
The test system of series [7] is N/N=C/NCc1ccc(OC(=O)Oc2ccc3ccccc3c2)cc1. Description: purified protein, by the assay type. The following applies: other: chymotrypsin; 37.0 °C.

Sequence of USP9x (Q93008 whole entry, species assumed): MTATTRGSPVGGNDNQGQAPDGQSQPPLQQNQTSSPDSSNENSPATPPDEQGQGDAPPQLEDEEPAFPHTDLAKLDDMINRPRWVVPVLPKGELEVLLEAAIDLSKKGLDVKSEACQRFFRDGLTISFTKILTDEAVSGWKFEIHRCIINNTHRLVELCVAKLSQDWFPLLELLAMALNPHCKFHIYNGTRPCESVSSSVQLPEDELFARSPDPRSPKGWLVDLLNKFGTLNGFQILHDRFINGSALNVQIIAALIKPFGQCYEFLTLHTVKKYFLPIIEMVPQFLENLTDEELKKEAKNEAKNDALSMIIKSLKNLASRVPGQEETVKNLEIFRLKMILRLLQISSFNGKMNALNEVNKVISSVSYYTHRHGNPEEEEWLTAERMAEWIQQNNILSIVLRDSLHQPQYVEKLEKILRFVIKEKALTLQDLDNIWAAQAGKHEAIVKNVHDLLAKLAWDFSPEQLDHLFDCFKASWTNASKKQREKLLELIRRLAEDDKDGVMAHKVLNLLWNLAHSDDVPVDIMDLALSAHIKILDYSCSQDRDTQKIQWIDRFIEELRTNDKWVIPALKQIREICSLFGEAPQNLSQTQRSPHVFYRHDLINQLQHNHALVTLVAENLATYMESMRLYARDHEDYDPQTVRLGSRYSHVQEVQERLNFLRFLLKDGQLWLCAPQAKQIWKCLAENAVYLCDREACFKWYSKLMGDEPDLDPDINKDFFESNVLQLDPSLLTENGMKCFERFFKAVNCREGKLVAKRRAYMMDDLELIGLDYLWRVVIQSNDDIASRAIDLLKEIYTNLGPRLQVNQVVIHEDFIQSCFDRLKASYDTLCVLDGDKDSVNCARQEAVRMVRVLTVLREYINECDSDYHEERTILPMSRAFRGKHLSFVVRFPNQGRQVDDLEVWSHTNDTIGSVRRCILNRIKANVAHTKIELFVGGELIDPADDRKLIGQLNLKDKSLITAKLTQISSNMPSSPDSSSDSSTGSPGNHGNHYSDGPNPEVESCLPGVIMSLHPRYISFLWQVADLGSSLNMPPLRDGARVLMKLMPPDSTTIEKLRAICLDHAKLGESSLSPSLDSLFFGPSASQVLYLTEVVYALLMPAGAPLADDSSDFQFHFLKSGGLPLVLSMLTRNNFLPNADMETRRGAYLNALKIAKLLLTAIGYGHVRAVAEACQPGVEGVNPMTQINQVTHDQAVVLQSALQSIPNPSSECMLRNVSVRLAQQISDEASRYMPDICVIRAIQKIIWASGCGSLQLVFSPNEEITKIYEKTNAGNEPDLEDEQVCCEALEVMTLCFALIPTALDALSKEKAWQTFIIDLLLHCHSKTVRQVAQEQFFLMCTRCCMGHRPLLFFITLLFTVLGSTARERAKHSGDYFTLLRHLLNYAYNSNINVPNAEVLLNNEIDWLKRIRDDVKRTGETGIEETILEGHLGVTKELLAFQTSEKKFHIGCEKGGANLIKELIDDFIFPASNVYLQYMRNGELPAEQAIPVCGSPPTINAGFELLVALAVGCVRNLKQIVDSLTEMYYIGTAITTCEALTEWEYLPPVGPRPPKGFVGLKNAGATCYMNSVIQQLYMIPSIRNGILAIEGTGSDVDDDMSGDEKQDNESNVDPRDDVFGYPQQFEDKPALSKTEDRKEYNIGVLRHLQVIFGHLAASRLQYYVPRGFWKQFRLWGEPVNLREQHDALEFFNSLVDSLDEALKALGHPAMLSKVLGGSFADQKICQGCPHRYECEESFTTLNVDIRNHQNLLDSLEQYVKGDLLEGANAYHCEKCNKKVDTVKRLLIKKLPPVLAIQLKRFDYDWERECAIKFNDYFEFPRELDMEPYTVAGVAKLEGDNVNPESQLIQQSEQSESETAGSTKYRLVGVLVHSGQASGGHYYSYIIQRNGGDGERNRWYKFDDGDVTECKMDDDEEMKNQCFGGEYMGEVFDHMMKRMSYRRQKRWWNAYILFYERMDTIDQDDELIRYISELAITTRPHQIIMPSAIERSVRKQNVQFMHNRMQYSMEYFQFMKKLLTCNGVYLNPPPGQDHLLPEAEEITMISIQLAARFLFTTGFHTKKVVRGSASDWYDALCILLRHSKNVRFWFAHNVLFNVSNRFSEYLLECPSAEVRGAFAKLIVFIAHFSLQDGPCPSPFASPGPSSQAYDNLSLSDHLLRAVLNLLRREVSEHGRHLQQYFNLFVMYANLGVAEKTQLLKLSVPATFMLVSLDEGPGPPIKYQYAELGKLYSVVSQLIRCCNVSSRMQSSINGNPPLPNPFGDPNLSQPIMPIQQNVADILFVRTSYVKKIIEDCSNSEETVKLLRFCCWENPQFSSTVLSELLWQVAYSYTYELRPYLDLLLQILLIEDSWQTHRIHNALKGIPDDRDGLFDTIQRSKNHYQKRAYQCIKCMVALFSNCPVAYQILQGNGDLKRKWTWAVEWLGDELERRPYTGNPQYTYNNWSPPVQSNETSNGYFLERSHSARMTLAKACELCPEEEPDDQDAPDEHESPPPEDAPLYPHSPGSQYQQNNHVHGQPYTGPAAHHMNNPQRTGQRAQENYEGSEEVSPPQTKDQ
Sequence of DUBs (USP9x, USP19, USP7/8, USP28/15, UCHL5, UCHL3, UCHL1) in HEK 293T cell lysates (Homo sapiens, UniProt Q93009) (Q93009 whole entry): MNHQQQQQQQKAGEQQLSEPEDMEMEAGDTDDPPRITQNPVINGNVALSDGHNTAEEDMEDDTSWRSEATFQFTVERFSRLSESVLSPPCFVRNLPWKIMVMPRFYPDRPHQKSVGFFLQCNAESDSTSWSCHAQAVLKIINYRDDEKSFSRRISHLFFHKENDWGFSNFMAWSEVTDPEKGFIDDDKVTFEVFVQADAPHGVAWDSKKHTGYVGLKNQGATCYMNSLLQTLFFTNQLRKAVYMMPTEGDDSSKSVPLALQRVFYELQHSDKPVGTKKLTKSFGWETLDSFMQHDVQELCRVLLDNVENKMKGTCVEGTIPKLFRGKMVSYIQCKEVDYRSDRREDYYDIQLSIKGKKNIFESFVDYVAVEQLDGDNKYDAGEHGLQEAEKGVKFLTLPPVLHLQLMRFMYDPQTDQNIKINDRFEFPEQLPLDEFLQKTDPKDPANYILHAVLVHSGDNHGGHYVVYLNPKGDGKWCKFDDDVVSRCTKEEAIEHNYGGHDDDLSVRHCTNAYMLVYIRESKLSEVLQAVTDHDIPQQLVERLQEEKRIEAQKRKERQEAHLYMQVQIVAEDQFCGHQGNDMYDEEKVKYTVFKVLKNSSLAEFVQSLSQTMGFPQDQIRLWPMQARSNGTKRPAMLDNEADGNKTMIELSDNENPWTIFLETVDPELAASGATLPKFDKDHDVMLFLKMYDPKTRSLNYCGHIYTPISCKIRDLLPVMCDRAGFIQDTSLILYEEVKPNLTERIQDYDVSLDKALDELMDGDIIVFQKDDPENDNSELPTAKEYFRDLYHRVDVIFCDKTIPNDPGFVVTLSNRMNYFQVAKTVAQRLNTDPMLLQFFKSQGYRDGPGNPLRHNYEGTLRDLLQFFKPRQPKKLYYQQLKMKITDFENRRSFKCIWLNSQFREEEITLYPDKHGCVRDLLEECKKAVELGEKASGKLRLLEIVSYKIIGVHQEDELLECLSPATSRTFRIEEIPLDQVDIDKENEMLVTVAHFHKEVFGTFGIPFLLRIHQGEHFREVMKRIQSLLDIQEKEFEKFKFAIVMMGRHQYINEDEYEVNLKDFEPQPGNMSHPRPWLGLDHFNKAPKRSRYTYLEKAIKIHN

As for `Oc1ccc2ccccc2c1` [2-naphthol], the “cytotoxicity of C17 hydrolysis products” value with MCF7 breast cancer cells is “not cytotoxic”.
For `NCc1ccc(O)cc1` [4-aminomethylphenol], in the series on MCF7 breast cancer cells, the “cytotoxicity of C17 hydrolysis products” value was “not cytotoxic”.
Regarding `CC(C)(C)OC(=O)NCc1ccc(OC(=O)Oc2ccccc2)cc1` [C3], the “DUB inhibitory activity, SAR statement in words” value (shortened to “DUB inhibitory activity”) in [1] was “activity was lost”.
On the same count and under the same terms, the value for `O=C(Oc1ccccc1)Oc1ccc(CNCc2ccc(Cl)cc2)cc1` [C5] was “retained DUB inhibitory activity”.
Take `NCc1ccc(OC(=O)Nc2ccccc2)cc1` [C7]: the “stabilization of the HMW-Ub pool (in words)” value (shortened to “stabilization”) in series [1] is on record as “did not stabilize”.
Same read-out and setting: for `NCc1ccc(NC(=O)Oc2ccccc2)cc1` [C8] the value was “did not stabilize”.
`NCc1ccc(OC(=O)Oc2ccc(Cl)cc2)cc1` [C14]: the “increase of inhibitory potency (factor)” value in [1] is “approximately 10”. Further, the “inhibition of SENP6-catalyzed deSUMOylation of RanGap” value (“inhibition … of RanGap” below) against SENP6 was “failed to inhibit”. The EC50 (as a rule, the concentration at which the effect is half-maximal) in [2] is < 50 µM. Further, the “GFP fluorescence in G76VUb-GFP assay” value in series [3] is given as “failed to increase”. Besides, in the series on K562 leukemia cells, the “accumulation of K48-linked HMW-Ub” value was “caused the accumulation” and the Bcr-Abl level entry is “decrease”.
Take `NCc1ccc(OC(=O)Oc2ccc(Br)cc2)cc1` [C15]: the “increase of inhibitory potency (factor)” value in [1] is “approximately 10”. For the same compound, the “inhibition … of RanGap” value against SENP6 is “failed to inhibit”. Also, in series [2], the EC50 was < 50 µM. Also, the “GFP fluorescence in G76VUb-GFP assay” value in series [3] is given as “failed to increase”. Moreover, in the series with K562 leukemia cells, the “accumulation of K48-linked HMW-Ub” value was “caused the accumulation” and the Bcr-Abl level result was “decrease”.
`NCc1ccc(OC(=O)Oc2ccc3ccccc3c2)cc1` [C17]: in [4] (compound (25 μM) and HA-Ub-VS (1.5 μM) added simultaneously), the “HA-Ub-VS labeling of DUB bands” value is listed as “no inhibition of DUB labeling was observed”. Moreover, the “HA-Ub-VS labeling of DUB bands” value in [4] (lysate treated with compound (25 μM) followed by HA-Ub-VS (1.5 μM)) is recorded as “decreasing the labeling of all the bands”. Besides, the “HA-Ub-VS labeling of DUB bands” value in series [4] (pre-incubated with compound (250 μM) 30 min, diluted 10-fold before HA-Ub-VS) is “labeling was reduced”. The “inhibition of USP7 (anti-USP7 immunoblot after HA-UbVS)” value in series [5] is “inhibition of USP7 was confirmed”. Further, the “accumulation of soluble HMW-Ub” value in the series on MCF7 breast cancer cells (MCF7 cells, 50 μM, 4 h) was “caused the accumulation”. In the series with MCF7 breast cancer cells (MCF7 cells, 4 h), the Mdm2 levels entry is “decreased”, the p21/WAF1 levels entry is “robust increase” and the p53 levels result was “concomitant increase”. Moreover, the cell viability entry in the series on MCF7 breast cancer cells (MCF7 cells, treated every 24 h, 72 h, Alamar Blue) is reported as “cell viability decreased”. The EC50 in [2] is < 50 µM. In the series with trypsin, the kcat as substrate was 0.02 s⁻¹. Further, the “GFP fluorescence in G76VUb-GFP assay” value in [3] was “failed to increase”. In the series on K562 leukemia cells, the “accumulation of K48-linked HMW-Ub” value is recorded as “caused the accumulation” and the Bcr-Abl level entry is reported as “decrease”. The “G1 and apoptotic (sub G1) cells” value in the series with K562 leukemia cells (24 h incubation, FACS) is given as “dose-dependent increase”. Further, the “Bcr-Abl degradation in the presence of bortezomib” value in the series with K562 leukemia cells (C17 50 μM, bortezomib 6 μM, 4 h) was “did not prevent”.
Regarding `NCc1ccc(OC(=O)Oc2cccc3ccccc23)cc1` [C18], the EC50 in [2] is < 50 µM. For the same compound, the “GFP fluorescence in G76VUb-GFP assay” value in series [3] is “failed to increase”. Besides, in the series with K562 leukemia cells, the “accumulation of K48-linked HMW-Ub” value is on record as “caused the accumulation” and the Bcr-Abl level entry is on record as “decrease”.
Turning to `CC(C)(C)OC(=O)NCc1ccc(OC(=O)Oc2ccc3ccccc3c2)cc1` [C19], in series [1], the “DUB inhibitory activity” value is listed as “Inhibitory activity was not recovered”.
As to `CC(C)(C)CNCc1ccc(OC(=O)Oc2ccc3ccccc3c2)cc1` [C20], in [1], the “DUB inhibitory activity” value is reported as “Inhibitory activity was retained”.
The same measure, in the same setting: the value for `CC(C)CNCc1ccc(OC(=O)Oc2ccc3ccccc3c2)cc1` [C21] was “somewhat deleterious”.
In the case of `N/N=C/NCc1ccc(OC(=O)Oc2ccc3ccccc3c2)cc1` [C22], the “DUB inhibitory activity” value in [1] is “efficacious”. The “inhibition … of RanGap” value against SENP6 is on record as “failed to inhibit”. The kcat as substrate with trypsin turned out to be 0.001 s⁻¹.
For `CC(C)(C)OC(=O)NCc1ccc(OC(=O)Oc2ccc(Cl)cc2)cc1` [C23], the “DUB inhibitory activity” value in series [1] is listed as “Inhibitory activity was not recovered”.
With `O=C1/C(=C/c2ccc([N+](=O)[O-])cc2)CS(=O)(=O)C/C1=C\c1ccc([N+](=O)[O-])cc1` [G5, G5 isopeptidase inhibitor 1, reference compound], in series [1], the “stabilization” value is on record as “stabilized”. Moreover, the “GFP fluorescence in G76VUb-GFP assay” value in series [3] was “No significant increase”.
Turning to `Cc1cc(C(=O)CN2CCCC2)c(C)n1-c1ccc(F)cc1` [IU1, reference compound], the “stabilization” value in series [1] is “little effect”.
Turning to `Cc1ccc(/C=C2\CNC/C(=C\c3ccc(C)cc3)C2=O)cc1` [NSC-632839], the kon (in general, the rate constant with which the complex forms) at USP9x lay in the range of 49 to 140 M⁻¹ s⁻¹.
On to `CC(C)C[C@H](NC(=O)[C@H](Cc1ccccc1)NC(=O)c1cnccn1)B(O)O` [bortezomib, reference compound], for which the “stabilization” value in series [1] is reported as “failed to stabilize”. For the same compound, the “GFP fluorescence in G76VUb-GFP assay” value in series [3] is reported as “significantly increased”.
On to chymotrypsin (Bos taurus), for which, in [6], the Km – broadly, the concentration of substrate that gives half-maximal velocity – came to 1 µM and the kcat (as a rule, the maximal rate divided by the concentration of active sites) came to 0.03 s⁻¹. Moreover, in series [7], the Km came to 1 µM and the kcat is 0.03 s⁻¹.
